Assay results as given in PMC2764840 (Nature immunology, 2009).

Legend:
[1] = test system: AND TCRtg DP thymocytes (AND.Rag1^−/−H-2^d); test: CD69 upregulation assay, AND thymocytes; assay type: cell-based, mouse; settings: I-E^k-Ig dimers + anti-CD28, overnight
Summary of the method: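 Plates coated overnight at 4°C in PBS with 1 µg/well self-peptide-loaded I-E^k-Ig dimer (S2-cell-expressed, Protein A-purified; loaded 72 h at 37°C in 0.2 M citrate–PO₄ pH 5.0, then neutralized with 1 M pH 9.0) plus 10 µg/well anti-CD28. Thymocytes (1 × 10⁶/well) cultured overnight at 37°C in IMDM/10% FCS/2-ME; CD69 by flow cytometry. Two independent experiments.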

AND TCRtg DP thymocytes = test: Thymic reaggregate culture, positive selection of AND; assay type: cell-based, mouse; settings: ANV41.2 I-E^k cells, 96 hours
Summary of the method: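 DP thymocytes from newborn (3–14 d) AND.Rag1⁻/⁻H-2^d mice, CD8-bead purified (1 × 10⁶), were pelleted with 5 × 10⁵ untreated ANV41.2 I-E^k cells as standing drops on transwells. Peptide was added to the lower well in I-20 plus medium (Hb control 30 µM). Cultures ran 96 h at 37°C, then CD4/CD8 flow for %CD4SP. Mean ± s.e.m. of 5 experiments; Mann-Whitney.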

[2] = test system: AND TCRtg CD4^+ peripheral T cells; test: Co-agonist assay; assay type: cell-based, mouse; settings: I-E^k-Ig dimers
Summary of the method: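 I-E^k-Ig dimers co-loaded with MCC and test or Hb control peptide at ratios of 1:10 to 1:1,000 (pH 5.0 citrate–PO₄, 37°C, 72 h), coated at 1 µg/well in triplicate. One to 2 × 10⁶ purified splenic AND CD4⁺ T cells (H-2^b) were added per well and cultured three days. ³H-TdR was pulsed for the final 18–24 h. Values are mean ± s.d. of triplicates.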

[3] = test system: AND TCRtg CD4^+ T cells in B6.K.Rag1^−/− mice; test: Homeostatic proliferation assay; assay type: in vivo, mouse; settings: 0.5 mg i.p. on days -1 and +1; CFSE, flow cytometry
Summary of the method: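 Splenic AND CD4⁺ T cells were labeled with 5 µM CFSE, and 10⁶ cells/mouse were given retro-orbitally on day 0 to B6.K.Rag1⁻/⁻ recipients. Recipients received peptide i.p. (0.5 mg; also 0.1 mg) or Hb₆₄₋₇₆ control on days −1 and +1. After four days, inguinal and axillary nodes were pooled and CD4, Vα11 and CFSE analyzed by flow cytometry; totals counted. n = 8 mice/group over five experiments; Mann-Whitney.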

Sequence: GKKVITAFNEGLK [Hb]
- CD69 upregulation (in words) [1]: did not upregulate CD69
- positive selection of AND CD4SP cells (in words) (AND TCRtg DP thymocytes): did not positively select AND TCRtg T cells in thymic reaggregate culture
- stimulation of AND T cells (in words) ([2]; MCC:peptide 1:20): stimulatory
- stimulation of AND T cells (in words) ([2]; MCC:peptide 1:1,000): non-stimulatory
- homeostatic proliferation of AND TCRtg T cells (in words) [3]: proliferation of the AND TCRtg T cells
